Values joined by “and” are separate entries in the source; they are usually repeats but may differ in a detail not shown here. Identical values can stand only once. Marks after values point to notes of the source that are not given here.
How the values were obtained:
[1] = M4112 levels in plasma, liver and tumor of mice bearing MC38 tumors; assay type: in vivo; settings: MC38 tumor-bearing mice
Procedure, shortened: (§1)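 Female adult C57BL/6 mice were inoculated subcutaneously with 0.5×10^6 IDO1-expressing MC38 colon carcinoma cells. At average tumor volumes of about 200–250 mm3 they received a single oral dose of the test compound (30, 75 or 200 mg/kg) or vehicle. Plasma, liver and tumor were sampled at 1, 2, 4, 8 and 24 h. Drug, kynurenine and tryptophan were measured by LC-MS/MS, and the kynurenine:tryptophan ratio was derived. Data are mean±SEM.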

[2] = biological target: tumor IDO1 (Mus musculus, UniProt P28776); assay type: in vivo; settings: MC38 tumor-bearing mice; 30, 75 or 200 mg/kg
Procedure, shortened: as §1

[3] = phase I trial: plasma pharmacokinetics; assay type: in vivo, human
Procedure, shortened: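 Patients were dosed orally twice daily. Blood was sampled on cycle 1 days 1 and 15 (predose and 0.5, 1, 2, 3, 4, 6 and 8 h postdose), on day 8 (predose), and on cycle 2 day 1 (predose and 2 h). Plasma drug levels were measured by LC-MS/MS. Non-compartmental analysis gave Cmax, tmax and AUC0–8, dose-normalized values, predose concentrations and day 15/day 1 accumulation. Dose proportionality was tested with a power model.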

[4] = biological target: IDO1 (Homo sapiens, UniProt P14902); assay: IDO1 activity in ex vivo LPS-stimulated whole blood from M4112-treated patients
[5] = tested on: kynurenine and tryptophan in the plasma; assay: phase I trial: plasma kynurenine and tryptophan; assay type: in vivo, human
Procedure, shortened: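 In this open-label dose-escalation study, patients received the test compound orally twice daily (100–800 mg, three per cohort, 28-day cycles). Plasma was collected on cycle 1 day 1 and day 15 (predose and 1, 2, 4 and 6 h postdose), day 8 (predose), and cycle 2 day 1 (predose and 2 h). Kynurenine and tryptophan were quantified by LC-MS/MS, ratios were calculated, and values were normalized to baseline.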

[6] = tested on: advanced solid tumors; assay: phase I trial: preliminary antitumor activity; assay type: in vivo, human
Procedure, shortened: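 Patients with advanced solid tumors received twice-daily oral doses in 28-day cycles. CT or MRI was done at baseline and within 7 days before day 1 of cycles 3, 5 and 7, then every three cycles. The investigator assessed objective response, best overall response, disease control and progression-free survival per RECIST 1.1. Binary endpoints used exact Clopper-Pearson 95% CI and PFS used Kaplan-Meier.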

[7] = 100 to 600 mg two times per day, day 15
[8] = Cycle 1, day 1, 100 mg two times per day, n=3, geometric mean (CV%)
[9] = Cycle 1, day 1, 200 mg two times per day, n=3, geometric mean (CV%)
[10] = Cycle 1, day 1, 400 mg two times per day, n=3, geometric mean (CV%)
[11] = Cycle 1, day 1, 600 mg two times per day, n=3, geometric mean (CV%)
[12] = Cycle 1, day 1, 800 mg two times per day, n=3, geometric mean (CV%)
[13] = Cycle 1, day 8, 100 mg two times per day, n=3, geometric mean (CV%)
[14] = Cycle 1, day 8, 200 mg two times per day, n=3, geometric mean (CV%)
[15] = Cycle 1, day 8, 400 mg two times per day, n=3, geometric mean (CV%)
[16] = Cycle 1, day 8, 600 mg two times per day, n=3, geometric mean (CV%)
[17] = Cycle 1, day 8, 800 mg two times per day, n=3, geometric mean (CV%)
[18] = Cycle 1, day 15, 100 mg two times per day, n=3, geometric mean (CV%)
[19] = Cycle 1, day 15, 200 mg two times per day, n=3, geometric mean (CV%)
[20] = Cycle 1, day 15, 400 mg two times per day, n=3, geometric mean (CV%)
[21] = Cycle 1, day 15, 600 mg two times per day, n=3, geometric mean (CV%)
[22] = Cycle 1, day 15, 800 mg two times per day, n=1, individual value
[23] = Cycle 2, day 1, 100 mg two times per day, n=3, geometric mean (CV%)
[24] = Cycle 2, day 1, 200 mg two times per day, n=2, individual values
[25] = Cycle 2, day 1, 400 mg two times per day, n=3, geometric mean (CV%)
[26] = Cycle 2, day 1, 600 mg two times per day, n=2, individual values
[27] = Cycle 2, day 1, 800 mg two times per day, n=1, individual value

Sequence of IDO1 (P14902 whole entry): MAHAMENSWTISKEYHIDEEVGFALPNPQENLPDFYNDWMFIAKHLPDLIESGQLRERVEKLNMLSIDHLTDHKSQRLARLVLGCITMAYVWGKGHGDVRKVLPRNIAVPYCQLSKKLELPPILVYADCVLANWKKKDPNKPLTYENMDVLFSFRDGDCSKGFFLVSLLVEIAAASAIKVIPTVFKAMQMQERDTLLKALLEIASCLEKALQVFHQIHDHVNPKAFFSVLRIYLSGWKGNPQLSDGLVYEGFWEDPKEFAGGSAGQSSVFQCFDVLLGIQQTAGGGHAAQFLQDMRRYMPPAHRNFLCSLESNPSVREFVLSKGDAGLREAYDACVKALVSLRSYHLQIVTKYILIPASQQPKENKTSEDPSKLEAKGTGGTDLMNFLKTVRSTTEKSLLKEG
Sequence of tumor IDO1 (P28776 whole entry): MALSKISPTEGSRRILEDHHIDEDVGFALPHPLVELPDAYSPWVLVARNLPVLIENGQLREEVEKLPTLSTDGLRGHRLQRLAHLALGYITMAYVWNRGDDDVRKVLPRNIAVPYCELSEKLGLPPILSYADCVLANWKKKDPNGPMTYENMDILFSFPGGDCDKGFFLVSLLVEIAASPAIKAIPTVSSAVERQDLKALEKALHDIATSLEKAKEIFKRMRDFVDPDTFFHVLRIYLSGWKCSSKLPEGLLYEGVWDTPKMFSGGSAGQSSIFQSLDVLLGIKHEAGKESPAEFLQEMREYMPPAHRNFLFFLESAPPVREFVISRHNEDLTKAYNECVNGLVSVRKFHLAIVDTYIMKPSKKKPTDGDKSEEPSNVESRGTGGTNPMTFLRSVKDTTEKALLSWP

NS(=O)(=O)[C@H]1CC[C@](F)(CC[C@H]2c3ccccc3-c3cncn32)CC1 [M4112]
exposure to M4112 in the liver compared with both the plasma and the tumor [1]: approximately 10 fold | concentration of M4112 in the tumor by 24 hours post-treatment ([1]; single oral dose): decreased to baseline levels | time at which the concentration of M4112 in the tumor peaked ([1]; single oral dose 30, 75 or 200 mg/kg, post-treatment): 1 to 2 h | kynurenine:tryptophan ratio in the liver and plasma [2]: dose-dependent reduction | increase of mean exposure with dose [3, 7]: greater than dose-proportional | slope estimate of dose proportionality (power model) [3, 7]: 1.46–1.67 | accumulation / autoinduction following two times per day dosing ([3]; 100–600 mg dose range): no appreciable accumulation or evidence of autoinduction | AUC0–8 [3, 8]: 3550 (14.4) ngxh/mL | AUC0–8/dose [3, 8]: 35.5 (14.4) ngxh/mL/mg | Cmax [3, 8]: 806 (9.9) ng/mL | Cmax/dose [3, 8]: 8.06 (9.9) ng/mL/mg | tmax ([3]; Cycle 1, day 1, 100 mg two times per day, n=3, median (min, max)): 1.08 (1.08, 2.12) hours | AUC0–8 [3, 9]: 8740 (13.6) ngxh/mL | AUC0–8/dose [3, 9]: 43.7 (13.6) ngxh/mL/mg | Cmax [3, 9]: 2110 (13.6) ng/mL | Cmax/dose [3, 9]: 10.5 (13.6) ng/mL/mg | tmax ([3]; Cycle 1, day 1, 200 mg two times per day, n=3, median (min, max)): 2.10 (2.07, 3.08) hours | AUC0–8 [3, 10]: 27,700 (21.4) ngxh/mL | AUC0–8/dose [3, 10]: 69.1 (21.4) ngxh/mL/mg | Cmax [3, 10]: 7670 (39.6) ng/mL | Cmax/dose [3, 10]: 19.2 (39.6) ng/mL/mg | tmax ([3]; Cycle 1, day 1, 400 mg two times per day, n=3, median (min, max)): 1.08 (1.07, 1.08) hours | AUC0–8 [3, 11]: 50,400 (7.7) ngxh/mL | AUC0–8/dose [3, 11]: 84.0 (7.7) ngxh/mL/mg | Cmax [3, 11]: 11,700 (24.6) ng/mL | Cmax/dose [3, 11]: 19.6 (24.6) ng/mL/mg | tmax ([3]; Cycle 1, day 1, 600 mg two times per day, n=3, median (min, max)): 1.00 (0.97, 1.07) hours | AUC0–8 [3, 12]: 14,600 (85.1) ngxh/mL | AUC0–8/dose [3, 12]: 18.2 (85.1) ngxh/mL/mg | Cmax [3, 12]: 2770 (83.6) ng/mL | Cmax/dose [3, 12]: 3.47 (83.6) ng/mL/mg | tmax ([3]; Cycle 1, day 1, 800 mg two times per day, n=3, median (min, max)): 2.08 (2.07, 4.12) hours | Cpre [3, 13]: 156 (58.2) ng/mL | Cpre/dose [3, 13]: 1.56 (58.2) ng/mL/mg | Cpre [3, 14]: 96.5 (85.0) ng/mL | Cpre/dose [3, 14]: 0.482 (85.0) ng/mL/mg | Cpre [3, 15]: 1240 (51.6) ng/mL | Cpre/dose [3, 15]: 3.11 (51.6) ng/mL/mg | Cpre [3, 16]: 4410 (54.5) ng/mL | Cpre/dose [3, 16]: 7.35 (54.5) ng/mL/mg | Cpre [3, 17]: 5200 (105.4) ng/mL | Cpre/dose [3, 17]: 6.50 (105.4) ng/mL/mg | AUC0–8 [3, 18]: 4790 (25.4) ngxh/mL | AUC0–8/dose [3, 18]: 47.9 (25.4) ngxh/mL/mg | Cmax [3, 18]: 975 (34.9) ng/mL | Cmax/dose [3, 18]: 9.75 (34.9) ng/mL/mg | Cpre [3, 18]: 221 (20.5) ng/mL | Cpre/dose [3, 18]: 2.21 (20.5) ng/mL/mg | tmax ([3]; Cycle 1, day 15, 100 mg two times per day, n=3, median (min, max)): 3.08 (2.12, 4.13) hour | AUC0–8 [3, 19]: 7580 (11.5) ngxh/mL | AUC0–8/dose [3, 19]: 37.9 (11.5) ngxh/mL/mg | Cmax [3, 19]: 1720 (20.5) ng/mL | Cmax/dose [3, 19]: 8.58 (20.5) ng/mL/mg | Cpre [3, 19]: 199 (53.9) ng/mL | Cpre/dose [3, 19]: 0.997 (53.9) ng/mL/mg | tmax ([3]; Cycle 1, day 15, 200 mg two times per day, n=3, median (min, max)): 2.10 (1.00, 6.08) hour | AUC0–8 [3, 20]: 31,500 (28.8) ngxh/mL | AUC0–8/dose [3, 20]: 78.8 (28.8) ngxh/mL/mg | Cmax [3, 20]: 6560 (27.4) ng/mL | Cmax/dose [3, 20]: 16.4 (27.4) ng/mL/mg | Cpre [3, 20]: 1630 (45.7) ng/mL | Cpre/dose [3, 20]: 4.08 (45.7) ng/mL/mg | tmax ([3]; Cycle 1, day 15, 400 mg two times per day, n=3, median (min, max)): 1.08 (0.50, 3.00) hour | AUC0–8 [3, 21]: 59,500 (12.7) ngxh/mL | AUC0–8/dose [3, 21]: 99.2 (12.7) ngxh/mL/mg | Cmax [3, 21]: 12,100 (2.2) ng/mL | Cmax/dose [3, 21]: 20.2 (2.2) ng/mL/mg | Cpre [3, 21]: 3380 (42.4) ng/mL | Cpre/dose [3, 21]: 5.63 (42.4) ng/mL/mg | tmax ([3]; Cycle 1, day 15, 600 mg two times per day, n=3, median (min, max)): 1.03 (0.93, 2.17) hour | AUC0–8 [3, 22]: 93,200† ngxh/mL | AUC0–8/dose [3, 22]: 116† ngxh/mL/mg | Cmax [3, 22]: 21,100† ng/mL | Cmax/dose [3, 22]: 26.4† ng/mL/mg | Cpre [3, 22]: 9810† ng/mL | Cpre/dose [3, 22]: 12.3† ng/mL/mg | tmax [3, 22]: 2.00† hour | Cpre [3, 23]: 128 (67.7) ng/mL | Cpre/dose [3, 23]: 1.28 (67.7) ng/mL/mg | Cpre [3, 24]: 83.3 ng/mL and 85.2 ng/mL | Cpre/dose [3, 24]: 0.417 ng/mL/mg and 0.426 ng/mL/mg | Cpre [3, 25]: 957 (72.1) ng/mL | Cpre/dose [3, 25]: 2.39 (72.1) ng/mL/mg | Cpre [3, 26]: 1910 ng/mL and 2560 ng/mL | Cpre/dose [3, 26]: 3.18 ng/mL/mg and 4.27 ng/mL/mg | Cpre [3, 27]: 8560† ng/mL | Cpre/dose [3, 27]: 10.7† ng/mL/mg | tmax ([3]; across all dose levels on both days 1 and 15, approximately): 1 to 3 h | M4112 exposure of the 800 mg two times per day cohort ([3]; cycle 1, day 1): initially lower than that of the other dose groups | IDO1 activity inhibited ([4]; 800 mg two times per day, throughout the dosing interval): Approximately 90% | IDO1 inhibition in ex vivo stimulated blood ([4]; across all doses tested): rapid onset of IDO1 inhibition | time of maximum IDO1 inhibition ([4]; post-M4112 administration): 1 to 4 h | dose dependence of IDO1 inhibition ([4]; steady state): trend toward dose-dependent IDO1 inhibition | plasma kynurenine:tryptophan ratio ([5]; cycle 1 day 1, after 6 hours): decrease | decrease in plasma kynurenine levels ([5]; day 1 of cycle 1, up to 6 hours after the first dose, all dose levels): 12%–35 | plasma tryptophan levels ([5]; day 1 of cycle 1, 200 mg two times per day and above): increased | plasma kynurenine levels ([5]; day 15 of cycle 1): returned to at least baseline levels | best overall response stable disease, patients ([6]; 9 of 15 patients): 60.0% | median progression-free survival ([6]; 15 patients): 3.7 months | objective responses ([6]; 15 patients): no objective responses

Source: paper PMC7449315 (Journal for Immunotherapy of Cancer, 2020)
